Only some compounds are listed: those with a hit (about 1.8% of all), similar ones and a draw of the others.
RanGTP-Imp inh: disruptors of Ran-importin-beta complex formation – biochemical, FRET, CFP-Ran, YFP-importin-beta, homogeneous, primary screen; inhibition, % (no concentration beside the values); actives 1.1% (n = 300,000); cell-free CFP-Ran/YFP-importin-beta FRET ratio;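 active = more than half of the replicate wells show a fall in the fluorescence ratio signal beyond about 16%, limit read from the data, passing the limit was not always enough; inconclusive = exactly half of the replicate wells pass the set limit; inactive = fewer than half of replicates pass the limit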;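 note: 0% = DMSO wells and 100% = Ran loaded with GDP instead of GTP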
Runt-SMMHC FRET: inhibitors of human RUNX1 Runt domain binding to CBFb-SMMHC. Q01196+Q13951. inhibition, % at 20 µM. Cerulean-Runt/Venus-CBFb-SMMHC FRET ratio 530/480, 1 h. AID 1434. actives 0.74% (n = 220,000);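 active = mean inhibition across duplicate retests at 20 µM reaching about 50%, limit read from the data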;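 note: 0% = DMSO wells and 100% = wells with excess untagged CBFb-SMMHC; inhibitors lower the FRET ratio by blocking Runt binding to CBFb-SMMHC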
Hck-Nef inh: human Hck-Nef kinase inhibition; inhibition, % at 20 µM; actives 0.68% (n = 220,000); Recombinant Hck-YEEI plus Nef, Z-Lyte FRET kinase assay; P08631;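 active = Hck-Nef kinase inhibition above about 50%, limit read from the data; inactive = inhibition below that limit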;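 note: 0% = DMSO with Hck plus Nef and 100% = Hck alone without Nef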
Target sequence (P08631 whole entry, looked up): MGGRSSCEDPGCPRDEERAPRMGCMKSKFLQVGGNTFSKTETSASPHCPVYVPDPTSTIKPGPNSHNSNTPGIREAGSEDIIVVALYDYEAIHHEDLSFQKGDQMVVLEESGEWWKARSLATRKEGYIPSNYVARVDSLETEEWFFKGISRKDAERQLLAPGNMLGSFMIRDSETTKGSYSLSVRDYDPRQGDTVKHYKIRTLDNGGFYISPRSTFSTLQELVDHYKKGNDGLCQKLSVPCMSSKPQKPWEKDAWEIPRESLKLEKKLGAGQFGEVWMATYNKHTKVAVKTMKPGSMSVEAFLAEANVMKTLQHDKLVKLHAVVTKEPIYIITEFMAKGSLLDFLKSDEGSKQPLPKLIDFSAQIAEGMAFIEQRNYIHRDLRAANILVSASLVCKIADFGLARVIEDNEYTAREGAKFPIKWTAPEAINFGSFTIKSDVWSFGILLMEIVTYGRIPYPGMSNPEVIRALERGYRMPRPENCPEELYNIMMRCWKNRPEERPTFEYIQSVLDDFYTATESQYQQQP
Runt-CBFb FRET: Runt domain-CBFb interaction inhibition. Q01196+Q13951. Cerulean-Runt/Venus-CBFb FRET ratio 530/480, 1 h. inhibition, % at 20 µM. actives 0.46% (n = 220,000);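 active = inhibition over about 50% at 20 µM in the single-dose screen, limit read from the data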;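 note: 0% = DMSO wells and 100% = excess unlabeled CBFb competitor control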
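Measured by: fluorescence energy transfer, 422 nm excitation, 530/480 nm emission; Assay system: Cerulean-Runt domain; Medium: Tris pH 7.5 buffer with BSA; Measure: loss of energy transfer signal; Controls: 5 µM unlabeled CBFb as full-inhibition high control; Incubation: protein complex preformed 1 h, compound exposure 1 h, room temperature, dark.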
Hck Nef conf: confirmation of Hck-Nef kinase inhibitors; actives 28% (n = 1,300); AID 463188; calls only at 10 µM; Recombinant Hck-YEEI:Nef, Z-Lyte FRET kinase assay; shares compounds with Hck-Nef inh;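 active = average inhibition of at least 50%, with Z-scores no higher than 3 in both the phospho-tyrosine peptide and fluorescence counterscreens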
* marks the source's active call; other numbers are inactive results; i = inactive; ? = inconclusive; . = no result given; + = active, no number.

SMILES | RanGTP-Imp inh | Runt-SMMHC FRET | Hck-Nef inh | Runt-CBFb FRET | Hck Nef conf
COc1ccccc1C(=O)Oc1cc(N)n(S(=O)(=O)c2ccccc2)n1 | -2.0 | -5.0 | 107.4* | 5.0 | i
CCCCC1OC2(C)OC(=N)C1(C#N)C(C#N)(C#N)C2c1ccccc1 (configuration not stated) | . | 53.2 | 22.8 | 21.0 | .
Cc1onc(-c2ccccc2Cl)c1C(=O)NCc1nc(-c2ccc(C(F)(F)F)cc2)no1 | 2.5 | -5.3 | 6.0 | -0.3 | .
CCC(=O)Nc1nc(C)c(-c2csc(Nc3ccc(C(=O)O)cc3)n2)s1 | -3.8 | . | . | . | .
Cn1c(N)c(S(=O)(=O)N2CCN(c3cccc(Cl)c3)CC2)c(=O)n(C)c1=O | -1.0 | . | . | . | .
CC(=O)Nc1ccccc1NC(=O)C/C(C)=N/NC(=O)Cc1cccc2ccccc12 | 6.2 | . | . | . | .
CC(C)(C)OC(=O)N1CCC(C(=O)N2CCCCCC2)CC1 | -2.4 | -3.5 | -9.1 | 0.5 | .
N#Cc1c(-c2ccncc2)c2c([nH]c1=O)-c1ccccc1OC2 | 55.9* | . | 69.7* | 11.1 | i
CN(C)/C=N/c1nc2nccc(-c3ccc(F)cc3)n2n1 | -3.0 | -0.9 | 21.8 | 1.6 | .
CCN1CCCc2cc(CN(CCN3CCOCC3)C(=S)Nc3ccc(OC)cc3)ccc21 | 5.1 | -3.6 | 54.0* | -1.9 | i
CC1(C)CC(=O)C2=C(C1)c1c(ccc3ccccc13)NC2c1cc([N+](=O)[O-])cc([N+](=O)[O-])c1O (configuration not stated) | -2.4 | -6.6 | 51.4* | 29.4 | +
Cc1cc2nc(-c3ccc(SCc4ccc(C(=O)O)cc4)nc3)[nH]c2cc1C | 2.8 | -3.0 | 74.2* | 2.7 | +
Cc1cc(=O)oc2cc(NS(=O)(=O)c3ccccc3)ccc12 | 3.2 | 91.1* | 113.8* | 38.2 | .
O=C1C=CC(O)(c2cc(=O)c3c(O)cc(O)cc3o2)C=C1 | 6.8 | 6.3 | 52.9* | 8.6 | i
COc1ccc2oc(/C=C/N(C)C)c(C(=O)c3ccc(Cl)cc3)c2c1 | 2.0 | -12.2 | 98.4* | 3.0 | i
CCOC(=O)c1c(NC(=O)/C=C/C(=O)O)sc(C)c1-c1ccc(Cl)cc1 | 4.7 | -4.8 | 107.4* | -6.2 | +
Fc1ccc(/C=N/Nc2ncnc3nc[nH]c23)cc1F | 0.5 | 1.5 | 67.5* | -5.4 | +
COc1ccc(OC)c(-c2c3cc(O)c(=O)cc-3oc3cc(O)c(O)cc23)c1 | . | i | 54.4* | -282.9 | i
O=C1CCCN=C(Nc2ccc(F)c(Cl)c2)S1 | 5.5 | -6.1 | 8.3 | -1.8 | .
COCCn1c(=N)c(S(=O)(=O)c2ccc(F)cc2)cc2c(=O)n3cccc(C)c3nc21 | -2.7 | . | . | . | .
CCN1CCCc2cc(CN(CCN3CCOCC3)C(=S)Nc3cc(F)cc(F)c3)ccc21 | -2.2 | -1.6 | 55.2* | -1.6 | i
O=C(NCCN1CCOCC1)C1CC(=O)N(c2ccc(Cl)cc2)C1 (configuration not stated) | 1.6 | . | . | . | .
CC1(C)Oc2ccc(C(=O)Nc3ccccc3)cc2N(CC#N)C1=O | 3.2 | . | . | . | .
Cc1ccc(NC(=O)COc2ccc(/C=C3/SC(=Nc4ccccc4)N(Cc4cccnc4)C3=O)cc2)cc1 | -0.1 | -26.5 | 90.3* | -9.2 | +
Cc1cccc(N2CN=C3SCC(=O)N3C2)c1 | -0.5 | -2.1 | 2.6 | -0.1 | .
SMILES | RanGTP-Imp inh | Runt-SMMHC FRET | Hck-Nef inh | Runt-CBFb FRET | Hck Nef conf
COc1ccc(OC)c(-c2csc(N(CC3CCCO3)C(=O)Cc3ccccc3)n2)c1 (configuration not stated) | . | 1.9 | 14.8 | -0.5 | .
O=C(CCNS(=O)(=O)c1cccc2nsnc12)NC1CCCc2ccccc21 (configuration not stated) | -1.2 | 1.9 | -8.7 | 1.6 | .
CCC(C)CNC(=O)c1cccc(OC2CCN(CC(C)(C)C)CC2)c1 (configuration not stated) | 13.0 | . | . | . | .
CCCCc1cc(=O)oc2cc(OCC(=O)N3CCOCC3)ccc12 | 0.4 | . | . | . | .
CCc1ccc2c(CN3CCc4ccccc43)cc(=O)oc2c1 | -0.1 | 2.9 | 1.6 | -0.5 | .
COc1ccc(-n2c(SCCNCCO)nc3sc4c(c3c2=O)CCCC4)cc1 | -0.6 | . | . | . | .
Cn1c(CNC(=O)CNC(=O)Cc2ccc(F)cc2)cc(=O)n(C)c1=O | -1.4 | . | . | . | .
CC(=O)NS(=O)(=O)c1ccc(NC(=O)c2cc(-c3ccc(C)c(C)c3)nc3ccccc23)cc1 | -0.4 | -7.1 | 51.9* | -0.5 | +
NC(=S)n1[nH]c(-c2ccc([N+](=O)[O-])cc2)c(N=Nc2ccc(Cl)cc2)c1=O | . | -9.7 | 71.2* | -3.6 | +
CCCc1cc(-c2[nH]ncc2-c2ccc3c(c2)OCCCO3)c(O)cc1O | -0.5 | -4.0 | 73.9* | 1.5 | +
COc1cc(NC(=O)c2cccs2)c(OC)cc1NC(=O)CCC(=O)Nc1ccc2ncccc2c1 | 2.2 | -14.5 | 65.3* | -4.2 | i
O=C(CSc1nnc(SCc2ccccc2)s1)N/N=C/c1c[nH]c2ccccc12 | -6.8 | -53.5 | 95.3* | . | +
CCn1nc(NC(=O)C2CCCO2)c2cc3cccc(C)c3nc21 (configuration not stated) | 57.7* | 81.0* | 55.1* | 48.2 | i
COc1ccc(N(C(C)=O)S(=O)(=O)c2cc(OC)ccc2OC)cc1 | 6.4 | 4.4 | 2.6 | 27.0 | .

Screening data as filed in PubChem BioAssay.
